Experimental data collected from several papers.
Each line is one published result; the experiments were not run side by side.

The AUC of `CNC(=O)c1ccc(-c2cnn3ccc(C(=O)N(C)c4ccc(Cl)c(C(=O)OC)c4)cc23)cc1` is reported as 9.1 ng·h/mL (female C57BL/6 mouse, plasma; oral, 10 mg/kg/day).
`NCCNC(=O)O[C@H]1CCC[C@@]2(C1)OOC1(O2)C2CC3CC(C2)CC1C3` (stereo partly shown) gave an AUC(0-t) of 752 ng·h/mL (male CD-1 mouse, plasma; intravenous, 3 mg/kg).
The half-life of `COc1ccc([C@@]23Oc4cc(OC)cc(OC)c4[C@@]24NC(C)=N[C@@]4(O)[C@H](C(=O)N(C)OC)[C@H]3c2ccccc2)cc1` is reported as 113 min (metabolic stability; rat, liver microsomes).
`COc1cc2nc3n(c(=O)c2cc1Cl)CC[C@@H]1[C@H]3CCCN1C` (racemic) gave a CC50 of > 20 µM (SH-SY5Y; cell growth or viability, ATP luminescence; 72 h).
The AUC(0-inf) of `CN1CCN(S(=O)(=O)c2cc([N+](=O)[O-])ccc2N(CCOS(C)(=O)=O)CCOS(C)(=O)=O)CC1` is reported as 2.18 µM·h (female SCID mouse, plasma; intraperitoneal, 10 mg/kg).
`COc1ccc([C@@]23Oc4cc(OC)cc(OC)c4[C@@]24N=C(C2CC2)N[C@@]4(O)[C@H](C(=O)N(C)OC)[C@H]3c2ccccc2)cc1` gave a half-life of 38.9 min (metabolic stability; male Sprague-Dawley rat, liver microsomes; 1 µM, pH 7.4).
`CC(C)C[C@H](NC(=O)[C@H](Cc1ccccc1)NC(=O)[C@H](Cc1ccccc1)NC(=O)Cc1ccc(-c2ccccc2)cc1)C(=O)N[C@@H](CCCCN)C(=O)N[C@@H](CCCNC(=N)N)C(=O)N[C@H](C(=O)N[C@@H](Cc1c[nH]c2ccccc12)C(=O)N[C@@H](CCCCN)C(=O)N[C@@H](CCCNC(=N)N)C(=O)O)C(C)C` gave a half-life of 5.12 min (metabolic stability; rat, liver microsomes; 1 µM).
The AUC(0-t) of `C=CS(=O)(=O)c1ccc(Nc2nc(OCC3CCCCC3)c3nc[nH]c3n2)cc1` is reported as 137 ng·h/mL (male BALB/c mouse, plasma; intraperitoneal, 20 mg/kg, single dose).
`CC(C)(N)CNC(=O)O[C@H]1CCC[C@@]2(C1)OOC1(O2)C2CC3CC(C2)CC1C3` (stereo partly shown) gave an AUC(0-inf) of 841 ng·h/mL (male CD-1 mouse, plasma; oral, 10 mg/kg).
The bioavailability of `Cn1nccc1[C@]1(CNC(=O)c2ccc(F)c(F)c2-c2ccc(C(F)(F)F)cc2)NC(=O)NC1=O` is reported as 132% (male C57BL/6 mouse, plasma; oral, 1 mg/kg).
